System: MS2 coat protein
Assay: apparent Kd, MS2 coat protein; higher = weaker binding; RNA-MaP array; tryptophan 2.4 mM where present
Outline: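 Two titrations, one without ligand and one with constant ligand, were run with SNAP-549-labelled MS2 coat protein from 0.7 or 1.5 nM, doubling to 3 µM. The targets were designs transcribed by stalled E. coli RNA polymerase on Illumina sequencing-chip clusters, in 100 mM Tris-HCl pH 7.5, 80 mM KCl, 4 mM MgCl2, BSA, DTT, yeast tRNA and Tween-20. The apparent Kd is the median of filtered per-cluster binding-curve fits, with green signal normalised to red-channel RNA signal and control-cluster median Fmax.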

[1] = designed as: OFF switch for tryptophan, no ligand
[2] = ligand present: tryptophan, designed as: OFF switch for tryptophan
[3] = designed as: ON switch for tryptophan, no ligand
[4] = ligand present: tryptophan, designed as: ON switch for tryptophan

Sequence	apparent Kd [1] [nM]	apparent Kd [2] [nM]	apparent Kd [3] [nM]	apparent Kd [4] [nM]
UAUCGAGGUACAUGAGGAUCACCCAUGUAUCGAGGACCGGUACGGCCGCCACUCGAUAAUGGCGGAUCGUUAGUCCUCUUCGAUA	10.7	11.4		
AAUACCGGUCCUCGAAGGUGAUCCUCAUAACGAGGACCGGUACGGCCGCCACUCGAUAACAUGAGGAUCACCCAUGUAAUAAUAA	187	138		
AGAAUAUAGUCGGCCGCCACUCUUCAUACAUGAGGAUCACCCAUGUUUAAUUCUUGGAUAUUCUUGAGGACCGGGACAUAGGCAU			18.4	16.8
AUGGUCGACGAUCUGCGAAAAGCAGAUCGACGAGGACCGGUACGGCCGCCACUCGUGUUCAUUAAACAUGAGGAUCACCCAUGUA			48.8	21.1
CCUCAAUCGUCGGCCGCCACUGGAUCAUGCGGAUACAUGAGGAUCACCCAUGUGGGUGUGGUACGCAGGACCGGGACAAGACCCG			340	244
UUAUAAGUACCGGUCCUCAGAUCCUCAUGACGAGGACCGGUACGGCCGCCACUCGAAACAUGAGGAUCACCCAUGUAAUAAUACC	37.5	29.1		
UCGUUUUAGUCGGCCGCCACUGAACUCAUGUUCAACAUGAGGAUCACCCAUGUACCUUAUUUUAACAGGACCGGGACGUAAUAGA	123	97.5		
CCUCAAUAGACGGCCGCCACUGAAACAUGCGGAUACAUGAGGAUCACCCAUGUGGGUGUGUUACGCAGGACCGGGUCAAGACCCG			345	480
CGAUAUGGGACGGCCGCCACUAUUAUGUAACAAAAUAAACAUGAGGAUCACCCAUGUACAUGGGAUAGGACCGGGUCCUAUAACG			32.4	19.9
CGAGUAAGAACAAUCGAAUAACGGUUUUCGCGAGGACCGGUACGGCCGCCACUCGUGUGAUAUAACACAUGAGGAUCACCCAUGU			26.3	24.4
AAACAUGAGGAUCACCCAUGUAUACUUAGACGAGGACCGGUACGGCCGCCACUCGAACUUCAAGAUUUGGCGGAAAAUGUAUGUA	11.3	12.9		
GUAUUAACAAAAGUUGAUACAGUGGGUGAACGAGGACCGGUACGGCCGCCACUCGGACAUGAGGAUCACCCAUGUCCAUGUGAAA	17.2	27.2		
AUAAUAAUACAUGAGGAUCACCCAUGUAUGCGAGGACCGGUACGGCCGCCACUCGACCUCAUGCAUACAUGAGGAUCACCCAUGU			32.5	62
AUAAUGAGUGGUGGAUAGGUGAUCCUCUUACGAGGACCGGUACGGCCGCCACUCGAUAACAUGAGGAUCACCCAUGUAAUAAUAA	15.7	49.9		
CUCAUCCACGCGGCCGCCACUAUAUUGUGGUGUGAAUGUGUCGUAAUACAUGAGGAUCACCCAUGUAGGACCGGGCGUGGAUGAG	20.1	32.9		
GACCCAUGAGUUGCAAAAGCUCAUGGGUCGCGAGGACCGGUACGGCCGCCACUCGGCUGUACAUGAGGAUCACCCAUGUCAGGGU			371	529
UACUUGCUGACGGCCGCCACUAGAACAUGAGGAUCACCCAUGUAAGUGGUUGGUUCAUGGGUGACUAGGACCGGGUCAGCAAGAU	32.3	37.3		
GGGUGGUAGGCGGCCGCCACUGAUUUUCAUAUAUAUAUAACAUGAGGAUCACCCAUGUAGAUAUGCAGGACCGGGCCUGUUGUUU			36.5	30.4
GCUAGGUCAUCGGCCGCCACUAACGACGGUUCCAACAUGAGGAUCACCCAUGUGCCACAUGCGCAUAGGACCGGGAUGACCUAGC			33	21
ACAUGAGGAUCACCCAUGUGAAGCAGGGUACGAGGACCGGUACGGCCGCCACUCGAGCAUUAUACCGAGUGAAUGGCAACGAUGU	15.7	17		
AACAUGAGGAUCACCCAUGUGUCCUCGAAACGAGGACCGGUACGGCCGCCACUCGAAAGGUGUUGACGAAAAGUCAGCACCAAAA	302	930		
UCCUGCAGAGCGGCCGCCACUGUGUUGCGUGAGGAUGACCCAACAUGAGGAUCACCCAUGUUGUUUAGGACCGGGCUUGCCUCGA	13.4	12.3		
ACCUCAUAGGCGGCCGCCACUGUAAUGACUACGUCAAACAUGAGGAUCACCCAUGUAGUCAAUCACAGGACCGGGUCAUGGGUAG			39.1	23.9

Sequence	apparent Kd [1] [nM]	apparent Kd [2] [nM]	apparent Kd [3] [nM]	apparent Kd [4] [nM]
AUAAAAGGGUUAUAUAGAUUUAGGUCCAGUCGAGGACCGGUACGGCCGCCACUCGUACUGAAAUACAUGAGGAUCACCCAUGUUA			21.8	22.7
UGCAUGAGGAUCGCCCGUGUCGAGCCGGUGCGAGGACCGGUACGGCCGCCACUCGAGACAUGAGGAUCACCCAUGUUGUGCGUGA	56.5	91.4		
GGUUACUCUACGGCCGCCACUGGGCAUGUAAAUAACAUGAGGAUCACCCAUGUGGAAUAAAAUUACAGGACCGGGUAGUGUAACC			254	40.2
AGACUUCGCAUAGGAAAACUAUGUGAAGUCCGAGGACCGGUACGGCCGCCACUCGUCCUCAACAUGAGGAUCACCCAUGUAAUAA	21.5	27.3		
CUAGAUGGAAACGUCUGGACGCACAAGCGACGAGGACCGGUACGGCCGCCACUCGAAGAGUGGUGGACAUGAGGAUCACCCAUGU			53.8	39.2
ACAUGAGGAUCACCCAUGUACAUCACCCGACGAGGACCGGUACGGCCGCCACUCGGGUAUAUAUAUACAUCGGGUGAUUUUACGU			18.5	18
GGAUUACGAAAGUAGUCCAUCAAGUUCGAGCGAGGACCGGUACGGCCGCCACUCGAACAUGAGGAUCACCCAUGUAGCGAAAGCU			284	255
AACAUGAGGAUCACCCAUGUCCUCGUGUUCCGAGGACCGGUACGGCCGCCACUCGGUCCUCGCGAGGAUGGUCAAAGACUAUCCA			97.4	170
UAUAUAUAUCACUAACUGUUCUUGAGGUCUCGAGGACCGGUACGGCCGCCACUCGUGCCGCCUCACAUGAGGAUCACCCAUGUCC	53.7	57		
AGCCGCGUUCUUUCUUUCUUUCUAGCGGCACGAGGACCGGUACGGCCGCCACUCGCCCACAUGAGGAUCACCCAUGUAGUGGGUG	18.8	80.6		
UGCUAGUGAUCGGCCGCCACUGGCACCUUGAGGAUCCUGCUAAAGUACAUGAGGAUCACCCAUGUCAGGACCGGGAUCAUCAGUG	10.4	10.5		
GGAUUCAACUCGGCCGCCACUGGUGAUCCUAAUGUACAUGAGGAUCACCCAUGUACAUGAGAAUACAGGACCGGGAGAUAAGCAA			19.4	13.9
AGUUUAGACACGGCCGCCACUCGUGACAGAUUUAGCAGUGGUCAACAUGAGGAUCACCCAUGUCUGAGGACCGGGUGUUGAGUUU	177	631		
UGAUACCAGUCGGCCGCCACUAUGCUAGAUACUAGCAAUAAAGGGCGACAUGAGGAUCACCCAUGUAGGACCGGGACUGGUAUCU	11.2	14.8		
CUGCUACAUACGGCCGCCACUUUAAACAUGAGGAUCACCCAUGUACGGAAGGGUGGUAAAUGUUAAAGGACCGGGUAUGUAGCAA	176	45.1		
UGUCGGCGAAAGUUGGCGUGUCUUGCUGGUCGAGGACCGGUACGGCCGCCACUCGAUCCUUCGCACAUGAGGAUCACCCAUGUUG			25.5	28.5
AAAUUAUAGGCGGCCGCCACUAGAGUUAGGCUUAUGUACUGGGUAACAUGAGGAUCACCCAUGUAUAGGACCGGGCCAUAAUAAA			53.5	52.6
GCAUCCUAGUCGGCCGCCACUGGUACGAACACCUUCACCCGUGUGCACAUGAGGAUCACCCAUGUCAGGACCGGGACUAGGAUGC			9.36	9.66
UAUAUAUAUCACGAACUGUGGUGUAUGUCCCGAGGACCGGUACGGCCGCCACUCGCGUGGUUCCACAUGAGGAUCACCCAUGUUG	18.9	22.7		
UAAACUACACAUGAGGAUCACCCAUGUGGCCGAGGACCGGUACGGCCGCCACUCGUGUGUUAAUAAAAGAACUGCAAAGUUCCUU			295	86.1
AUAUAUACAUGAGGAUCACCCAUGUUAUUUCGAGGACCGGUACGGCCGCCACUCGAUAGAGUAGAAGUAACAUGUGUUAGUUGAU			22.3	47
UAAACUACACAUGAGGAUCACCCAUGUGGCCGAGGACCGGUACGGCCGCCACUCGUGUGUUAAUAAAAGAACCGCAAAGUUCUUU			277	75.9
GGGUGGUAGGCGGCCGCCACUGAUUUUUAUUUAUAGAUGACAUGAGGAUCACCCAUGUAGAUAUGCAGGACCGGGCCUGUUGUUU			19.3	17.8

From the EternaBench riboswitch data
